Measured values as given in paper PMC6315097 (The Korean Journal of Physiology & Pharmacology : Official …, 2018).

Tests used:
male C57BL/6 mice [1] = assay: Oral glucose tolerance test in normoglycemic mice; format: in vivo
In short: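 Male C57BL/6 mice, 8 weeks old, fasted 16 h. Test compound given orally 30 min before a glucose load of 2 g/kg (10 ml/kg). Tail-nick blood glucose read by glucose strip before loading and at 0, 15, 30, 60 and 120 min after. Glucose AUC0–120min calculated by the trapezoidal rule. n=6; mean±S.E.M.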

male C57BL/6 mice [2] = assay: Total GLP-1 in plasma after glucose loading in normoglycemic mice; format: in vivo; conditions: 30 min after glucose loading
In short: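 Fasted (16 h) 8-week-old male C57BL/6 mice, 7 per group, dosed orally with test compound or vehicle 30 min before a 2 g/kg glucose load. Plasma collected from the subclavian vein 30 min after loading. Total GLP-1 measured by multispecies ELISA. One-way ANOVA with Dunnett's test versus vehicle.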

db/db mice = assay: 4-week repeated administration in db/db mice; format: in vivo; conditions: 4-week repeated oral dosing
In short: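 Male db/db mice, 8 weeks old, 7 per group, allocated by HbA1c and blood glucose after a 16 h fast. Test compound given orally once daily for 28 days. HbA1c measured from tail-vein blood on days 0 and 28. Blood glucose checked twice weekly. Body weight taken daily. OGTT on day 29, 24 h after the last dose: glucose 2 g/kg, samples at −60, 0, 15, 30, 60 and 120 min. Mean±S.E.M.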

mice = conditions: cited from earlier work
human SGLT2 = biological target: T1, human SGLT2 (Homo sapiens, UniProt P31639); assay: [14C]-AMG uptake inhibition in HEK293 cells stably expressing human SGLT2; format: cell-based; conditions: human SGLT2 vs human SGLT1, in vitro
T1 sequence (P31639 1-672): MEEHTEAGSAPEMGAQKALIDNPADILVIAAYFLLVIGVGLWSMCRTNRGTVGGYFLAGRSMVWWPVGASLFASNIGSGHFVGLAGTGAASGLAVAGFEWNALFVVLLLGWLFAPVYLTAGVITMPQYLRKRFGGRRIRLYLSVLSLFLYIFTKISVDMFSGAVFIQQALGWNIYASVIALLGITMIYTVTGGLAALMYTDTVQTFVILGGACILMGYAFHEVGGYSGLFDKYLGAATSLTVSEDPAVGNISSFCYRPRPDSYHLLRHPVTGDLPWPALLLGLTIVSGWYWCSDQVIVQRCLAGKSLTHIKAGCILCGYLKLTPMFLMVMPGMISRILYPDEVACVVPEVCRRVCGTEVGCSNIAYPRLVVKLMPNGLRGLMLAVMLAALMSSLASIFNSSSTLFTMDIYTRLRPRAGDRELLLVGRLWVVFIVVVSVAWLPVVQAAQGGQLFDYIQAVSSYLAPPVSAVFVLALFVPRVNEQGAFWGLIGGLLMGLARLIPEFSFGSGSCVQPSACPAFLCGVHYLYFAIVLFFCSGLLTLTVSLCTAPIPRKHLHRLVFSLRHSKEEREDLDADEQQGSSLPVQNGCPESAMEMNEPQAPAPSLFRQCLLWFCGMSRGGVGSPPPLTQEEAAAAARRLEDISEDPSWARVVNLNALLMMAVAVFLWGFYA

[3] = Pharmacokinetic profiles in male C57BL/6 mice; format: in vivo; conditions: for AUC(0-t): AUC0-24hr
male C57BL/6 mice [4] = assay: Urinary glucose excretion over 24 h in normoglycemic mice; format: in vivo; conditions: single oral dose 3 mg/kg with 2 g/kg glucose, 24 h urine
In short: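 Male C57BL/6 mice, 8 weeks old, 3 per group, allocated by body weight and fasted overnight. […] Urine collected in metabolism cages over 24 h. Urine volume and glucose measured by clinical chemistry analyser and normalised to body weight.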

[5] = single oral 1 mg/kg 30 min before glucose 2 g/kg
[6] = male, C57BL/6, mouse, plasma, po
[7] = male, C57BL/6, mouse, plasma, po, 0.3 mg/kg, mice
[8] = male, C57BL/6, mouse, plasma, po, 1 mg/kg, mice

Row | selectivity for SGLT2 over SGLT1 (human SGLT2) | Tmax [3, 6] | half-life [3, 6] | AUC(0-t) [3, 7] | Cmax [3, 7] | AUC(0-t) [3, 8] | Cmax [3, 8] | AUC(0-t) ([3]; male, C57BL/6, mouse, plasma, po, 3 mg/kg, mice) | maximum plasma level ([3]; mice, single oral dose 0.1 mg/kg) | SMILES | effect on blood glucose increases during OGTT (male C57BL/6 mice [1]; [5]) | Total GLP-1 in plasma (male C57BL/6 mice [2]; single oral 1 mg/kg) | change in body weight compared to vehicle-treated db/db mice (db/db mice) | reduction of glucose reabsorption (mice; SGLT1 and SGLT2 double-knockout mice) | inhibition of glucose reabsorption (mice; wild-type mice) | Urinary glucose excretion (male C57BL/6 mice [4]) | area under the curve (AUC) of glucose tolerance, OGTT 120 min (male C57BL/6 mice [1]; single oral 0.3 mg/kg 30 min before glucose 2 g/kg) | area under the curve (AUC) of glucose tolerance, OGTT 120 min (male C57BL/6 mice [1]; [5]) | area under the curve (AUC) of glucose tolerance, OGTT 120 min (male C57BL/6 mice [1]; single oral 3 mg/kg 30 min before glucose 2 g/kg) | Total GLP-1 in plasma (male C57BL/6 mice [2]; single oral 0.3 mg/kg) | Total GLP-1 in plasma (male C57BL/6 mice [2]; single oral 3 mg/kg, 3 mg/kg)
1 | – | – | – | – | – | – | – | – | – | CCOc1ccc(Cc2cc([C@@H]3O[C@H](CO)[C@@H](O)[C@H](O)[C@H]3O)ccc2Cl)cc1 [Dapagliflozin, (1S)-1,5-anhydro-1-C-{4-chloro-3-[(4-ethoxyphenyl)methyl]phenyl}-D-glucitol, reference compound] | decreased blood glucose increases during OGTT | 15.5 ± 5.7 pM | did not induce a significant change in body weight | – | – | – | – | – | – | – | –
2 | – | – | – | – | – | – | – | – | – | OC[C@H]1O[C@@H](c2ccc(Cl)c(Cc3ccc(O[C@H]4CCOC4)cc3)c2)[C@H](O)[C@@H](O)[C@@H]1O [Empagliflozin] | – | – | – | 100% | 56% | – | – | – | – | – | –
3 | 10 fold | 30 min | 186 min | 473 ng·h/mL | 142 ng/mL | 1300 ng·h/mL | 439 ng/mL | 5460 ng·h/mL | 142 ng/mL | CCc1ccc(Cc2cc([C@@H]3O[C@H](CO)[C@@H](O)[C@H](O)[C@H]3O)cc3c2CCC3)cc1 [HM41322, (2S,3R,4R,5S,6R)-2-[7-(4-ethylbenzyl)-2,3-dihydro-1H-inden-5-yl]-6-(hydroxymethyl)tetrahydro-2H-pyran-3,4,5-triol] | – | 18.0 ± 5.0 pM | did not induce a significant change in body weight | – | – | 19.32±1.16 mg/g body weight | 303.3 ± 60.17 mg·h/dL | 228.5 ± 16.96 mg·h/dL | 170.7 ± 13.14 mg·h/dL | 15.0 ± 6.6 pM | 34.2 ± 9.7 pM
